Test results reported in ChEMBL document CHEMBL5724801, “EUbOPEN Chemogenomics Library - Multiplex” (2024).
Values joined by “and” are separate entries in the source; they are usually repeats but may differ in a detail not shown here. Equal values may be shown once.

Test system: HEK-293T
Assay: Multiplex assay against HEK293T
Format: toxicity, cell-based
Details: human
How it was run: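 Compound was added to live cells that had been stained at seeding with Hoechst33342, BioTracker Green Microtubule Cytoskeleton Dye, MitoTracker Red and Annexin V Alexa Fluor 680, and imaging followed on a CQ1 microscope at 37°C and 5% CO2. CellPathfinder machine-learning gating divided cells into Hoechst high-intensity objects or normal cells, normal cells into healthy, pyknosed or fragmented nuclei, and pyknosed cells into mitotic or apoptotic. Tubulin, mitochondrial-mass and membrane-permeability phenotypes are per cents of healthy-nucleus cells.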

[1] = 12 h, 1 µM, compound concentration 1 uM
[2] = 12 h, 10 µM, compound concentration 10 uM
[3] = 24 h, 1 µM, compound concentration 1 uM
[4] = 24 h, 10 µM, compound concentration 10 uM
[5] = 48 h, 1 µM, compound concentration 1 uM
[6] = 48 h, 10 µM, compound concentration 10 uM

CN(C)CCCn1cc(C2=C(c3c[nH]c4ccccc34)C(=O)NC2=O)c2ccccc21 [GF-109203]
Population Apoptotic (%) [1]: 9.36% and 6.29%
Population Fragmented Nuclei (%) [1]: 1.17% and 4.02%
Population Hoechst High Intensity Objects (%) [1]: 0.58% and 0%
Population Membrane Permeable-Phenotype (%) [1]: 0% and 4.17%
Population Mitochondria Different-Phenotype (%) [1]: 26.35% and 29.17%
Population Mitotic Cells (%) [1]: 90.64% and 93.71%
Population Normal (%) [1]: 99.42% and 100%
Population Pyknosed Nuclei (%) [1]: 50% and 82.18%
Total Cell Count [1]: 344 and 174
Population Apoptotic (%) [2]: 11.11% and 17.19%
Population Fragmented Nuclei (%) [2]: 4.81% and 3.4%
Population Hoechst High Intensity Objects (%) [2]: 0.32% and 0%
Population Membrane Permeable-Phenotype (%) [2]: 0% and 7.14%
Population Mitotic Cells (%) [2]: 88.89% and 82.81%
Population Normal (%) [2]: 99.68% and 100%
Population Pyknosed Nuclei (%) [2]: 57.69% and 87.07%
Population Tubulin-Different-Phenotype (%) [2]: 52.99% and 57.14%
Total Cell Count [2]: 313 and 147
Population Apoptotic (%) [3]: 15.57% and 18.97%
Population Fragmented Nuclei (%) [3]: 1.6% and 5.42%
Population Healthy Nuclei (%) [3]: 73.95% and 24.7%
Population Hoechst High Intensity Objects (%) [3]: 0%
Population Membrane Permeable-Phenotype (%) [3]: 1.36% and 4.88%
Population Mitochondria Different-Phenotype (%) [3]: 10.84% and 17.07%
Population Mitotic Cells (%) [3]: 84.43% and 81.03%
Population Normal (%) [3]: 100%
Population Pyknosed Nuclei (%) [3]: 24.45% and 69.88%
Population Tubulin-Different-Phenotype (%) [3]: 17.62% and 12.2%
Population Apoptotic (%) [4]: 27.17% and 24.46%
Population Fragmented Nuclei (%) [4]: 2.62% and 2.48%
Population Hoechst High Intensity Objects (%) [4]: 0%
Population Membrane Permeable-Phenotype (%) [4]: 0%
Population Mitochondria Different-Phenotype (%) [4]: 40.74% and 16.67%
Population Mitotic Cells (%) [4]: 72.83% and 75.54%
Population Normal (%) [4]: 100%
Population Pyknosed Nuclei (%) [4]: 50.29% and 86.34%
Population Tubulin-Different-Phenotype (%) [4]: 84.57% and 50%
Total Cell Count [4]: 344 and 161
Population Apoptotic (%) [5]: 10.45% and 22.58%
Population Fragmented Nuclei (%) [5]: 0.57% and 1.08%
Population Healthy Nuclei (%) [5]: 84.04% and 48.92%
Population Hoechst High Intensity Objects (%) [5]: 0%
Population Membrane Permeable-Phenotype (%) [5]: 3.01% and 1.1%
Population Mitochondria Different-Phenotype (%) [5]: 32.1% and 38.46%
Population Mitotic Cells (%) [5]: 89.55% and 77.42%
Population Normal (%) [5]: 100%
Population Apoptotic (%) [6]: 45.68% and 29.41%
Population Fragmented Nuclei (%) [6]: 1.92% and 2.34%
Population Healthy Nuclei (%) [6]: 46.15% and 18.13%
Population Hoechst High Intensity Objects (%) [6]: 0% and 0.58%
Population Membrane Permeable-Phenotype (%) [6]: 1.39% and 9.68%
Population Mitochondria Different-Phenotype (%) [6]: 87.5% and 58.06%
Population Mitotic Cells (%) [6]: 54.32% and 70.59%
Population Normal (%) [6]: 100% and 99.42%
Population Pyknosed Nuclei (%) [6]: 51.92% and 79.53%
Total Cell Count [6]: 312 and 172

CC(C)(O)c1cnc(N2C[C@@]3(CCC[C@](C)(Cn4cnc5ccc(C#N)cc54)C3)OC2=O)cn1 [GSK2798745]
Population Apoptotic (%) [1]: 8.76% and 9.45%
Population Fragmented Nuclei (%) [1]: 1.42% and 8.48%
Population Hoechst High Intensity Objects (%) [1]: 0%
Population Membrane Permeable-Phenotype (%) [1]: 0% and 4.17%
Population Mitochondria Different-Phenotype (%) [1]: 40% and 37.5%
Population Mitotic Cells (%) [1]: 91.24% and 90.55%
Population Normal (%) [1]: 100%
Population Pyknosed Nuclei (%) [1]: 38.92% and 76.97%
Total Cell Count [1]: 352 and 165
Population Apoptotic (%) [2]: 8.93% and 6.72%
Population Fragmented Nuclei (%) [2]: 1.58% and 0.69%
Population Healthy Nuclei (%) [2]: 45.43% and 17.24%
Population Hoechst High Intensity Objects (%) [2]: 0.63% and 0%
Population Membrane Permeable-Phenotype (%) [2]: 0%
Population Mitochondria Different-Phenotype (%) [2]: 36.11% and 20%
Population Mitotic Cells (%) [2]: 91.07% and 93.28%
Population Normal (%) [2]: 99.37% and 100%
Population Pyknosed Nuclei (%) [2]: 53% and 82.07%
Population Tubulin-Different-Phenotype (%) [2]: 24.31% and 48%
Total Cell Count [2]: 319 and 145
Population Apoptotic (%) [3]: 18.02% and 17.31%
Population Fragmented Nuclei (%) [3]: 0.94% and 3.7%
Population Healthy Nuclei (%) [3]: 78.24% and 32.1%
Population Hoechst High Intensity Objects (%) [3]: 0%
Population Membrane Permeable-Phenotype (%) [3]: 2.88% and 0%
Population Mitochondria Different-Phenotype (%) [3]: 16.31% and 11.54%
Population Mitotic Cells (%) [3]: 81.98% and 82.69%
Population Normal (%) [3]: 100%
Population Tubulin-Different-Phenotype (%) [3]: 16.79% and 7.69%
Population Apoptotic (%) [4]: 17.91% and 14.14%
Population Fragmented Nuclei (%) [4]: 2.04% and 1.31%
Population Healthy Nuclei (%) [4]: 63.87% and 33.99%
Population Hoechst High Intensity Objects (%) [4]: 0%
Population Membrane Permeable-Phenotype (%) [4]: 0.8% and 0%
Population Mitochondria Different-Phenotype (%) [4]: 27.09% and 9.62%
Population Mitotic Cells (%) [4]: 82.09% and 85.86%
Population Normal (%) [4]: 100%
Population Pyknosed Nuclei (%) [4]: 34.1% and 64.71%
Population Tubulin-Different-Phenotype (%) [4]: 37.85% and 13.46%
Total Cell Count [4]: 393 and 153
Population Fragmented Nuclei (%) [5]: 2.32% and 3.45%
Population Healthy Nuclei (%) [5]: 86.2% and 69.4%
Population Hoechst High Intensity Objects (%) [5]: 0% and 1.28%
Population Membrane Permeable-Phenotype (%) [5]: 5.88% and 4.97%
Population Mitochondria Different-Phenotype (%) [5]: 16.75% and 31.68%
Population Mitotic Cells (%) [5]: 97.55% and 73.02%
Population Normal (%) [5]: 100% and 98.72%
Population Pyknosed Nuclei (%) [5]: 11.48% and 27.16%
Population Apoptotic (%) [6]: 12.84% and 15.85%
Population Fragmented Nuclei (%) [6]: 2.45% and 0.91%
Population Healthy Nuclei (%) [6]: 82.72% and 61.64%
Population Hoechst High Intensity Objects (%) [6]: 0.14% and 0%
Population Membrane Permeable-Phenotype (%) [6]: 8.39% and 0.74%
Population Mitochondria Different-Phenotype (%) [6]: 44.41% and 40%
Population Mitotic Cells (%) [6]: 87.16% and 84.15%
Population Normal (%) [6]: 99.86% and 100%
Population Pyknosed Nuclei (%) [6]: 14.83% and 37.44%
